Results on 24 compounds are retold here after ChEMBL document CHEMBL3272073, “3-Fluoro-1-hydroxypropan-2-one (fluorohydroxyacetone) and some esters. Syntheses and effects in BDF mice” (J Med Chem, 1977).

Data set [1] in a line: Toxicity in ip dosed BDF1 mouse. Format: organism-based. The note with it: in vivo. A digest of the protocol: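 Acute toxicity in female BDF1 mice, reported as LD50 in mg/kg and mmol/kg.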
Data set [2] deals with Ehrlich. Briefly: Antitumor activity against mouse EAC allografted in BDF1 mouse assessed as cure from tumor at < LD50 administered as ip after 180 days. It counts as functional, organism-based. A digest of the protocol: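 Mice bearing Ehrlich ascites carcinoma were treated with ester. Cure was defined as survival to 180 days.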
Data set [3] has as its system Ehrlich. In words: Antitumor activity against mouse EAC allografted in BDF1 mouse assessed as inhibition of tumor growth < LD50 administered as ip. It counts as functional.
The next data set deals with L1210. Briefly: Antitumor activity against mouse L1210 cells allografted in immune competent BDF1 mouse assessed as increase of host survival at < LD50 administered as ip after 60 days. Format: functional.
Data set [4] can be described thus: Toxicity in mouse L1210 cells allografted immunosuppressed BDF1 mouse assessed as mortality dosed intraperitoneally <LD50 after 60 days. Format: organism-based. The note with it: in vivo, ip, read-out: Activity.

Molecules are shown by their SMILES. Calls of active or inactive are those of the source.

For the compound `C1CCC(NC2CCCCC2)CC1.O=P(O)(O)OCC(O)CCl`, the LD50 (in general, the dose at which mortality reaches 50%) in data set [1] was 2100 µmol/kg.
For `COC(CF)(COC(=O)c1ccccc1)OC`, the 50% lethal dose (LD50) in data set [1] is 230 µmol/kg.
On the same count and under the same terms, in the case of `OCC(O)CF` (stereo not given) it was 210 µmol/kg; in that of `O=C(OCC(O)CF)c1ccccc1` (stereo not given), 230 µmol/kg; in that of `CC(=O)OCC(CCl)OC(C)=O` (stereo not given), 1740 µmol/kg.
For `O=C(CO)CF`, the LD50 in data set [1] turned out to be 220 µmol/kg.
For the compound `O=C(CCl)COC(=O)c1ccc([N+](=O)[O-])cc1`, the result in the data set on Ehrlich [2] was Active. In data set [1], this compound had an LD50 of 660 µmol/kg.
Take `O=C(CCl)COC(=O)c1cc([N+](=O)[O-])cc([N+](=O)[O-])c1`: in data set [1], the LD50 stood at 880 µmol/kg.
In data set [1], `O=C(OCC(O)CCl)c1ccccc1` (stereo not given) yielded an LD50 of 2100 µmol/kg.
On the same count and under the same terms, in the case of `CC(=O)OCC(CF)OC(C)=O` (stereo not given) it was 220 µmol/kg; in that of `O=C(CBr)COC(=O)c1ccccc1`, 120 µmol/kg.
The compound `CC(=O)OCC(=O)CF` showed an LD50 in data set [1] of 220 µmol/kg.
The same measure, in the same setting: in the case of `O=C(OCC(O)CBr)c1ccccc1` (stereo not given) it was 1370 µmol/kg.
Same read-out and setting: in the case of `CC(=O)OCC(=O)CCl` it was 470 µmol/kg; in that of `C1CCC(NC2CCCCC2)CC1.O=P(O)(O)OCC(O)CF`, 300 µmol/kg.
In data set [1], `OCC(O)CCl` (stereo not given) showed an LD50 of 1800 µmol/kg.
Same read-out and setting: in the case of `O=C(CF)COC(=O)c1ccc([N+](=O)[O-])cc1` it was 370 µmol/kg.
For the compound `OCC(O)CBr` (stereo not given), the LD50 in data set [1] came to 1370 µmol/kg.
In the case of `O=C(CF)COP(=O)(O)O`, in data set [1], the LD50 was found to be 150 µmol/kg. Further, in the data set with Ehrlich [3], the TGI result is “Active”.
The compound `COC(CO)(CF)OC` came in with a median lethal dose (LD50) in data set [1] of 200 µmol/kg.
The compound `O=C(CF)COC(=O)c1ccccc1` displayed an LD50 in data set [1] of 180 µmol/kg. In addition, the TGI entry in the data set on Ehrlich [3] was “Active”.
On to `O=C(CCl)COP(=O)(O)O`, for which the median lethal dose (LD50) in data set [1] turned out to be 360 µmol/kg.
Same read-out and setting: in the case of `CC(=O)COC(=O)c1ccccc1` it was 7860 µmol/kg.
`O=C(CCl)COC(=O)c1ccccc1`: the Survival in the data set on L1210 turned out to be 85%. Further, the outcome in the data set on Ehrlich [2] was Active. The same compound registered an LD50 in data set [1] of 330 µmol/kg. The mortality at 1440 h in data set [4] was determined as 85%.
